Data as given in ChEMBL document CHEMBL1128666, “Synthesis and antimicrobial and toxicological studies of amino acid and peptide derivatives of kanamycin A and netilmicin” (J Med Chem, 1995).
Converted amounts (≈) assume the structure as drawn. “And” between values parts separate entries of the source, which are not always exact repeats. Equal entries are not always repeated.

Experiments:
Staphylococcus aureus [1] = experiment: microbe, parasite or virus in culture; details: ATCC 25923
Serratia marcescens = experiment: Minimum inhibitory concentration measured against Serratia marcescens; format: functional
Outline: (§1)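 Strains were clinical isolates from the microbiology laboratories of Cliniques Universitaires St-Luc and Hôpital Brugmann, Brussels, and were characterized there. Compounds were tested as sulfate salts, which were stable in distilled water at pH 7.0 for at least 24 h. MIC was the highest dilution giving no visible growth, expressed in mg/L of free base.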

Acinetobacter baumannii = experiment: Minimum inhibitory concentration (MIC) was measured against Acinetobacter baumanni ATCC 19606.; format: functional
Outline: (§2)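 Strains from ATCC; compounds tested as sulfate salts (stable ≥24 h in water at pH 7.0). MIC taken as highest dilution with no visible bacterial growth, expressed in mg/L of free base.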

Escherichia coli [2] = experiment: Minimum inhibitory concentration (MIC) was measured against Escherichia coli.; format: functional
Outline: as §1

Citrobacter freundii = experiment: Minimum inhibitory concentration (MIC) was measured against Citrobacter freundii.; format: functional
Outline: as §1

Enterococcus faecalis = experiment: Minimum inhibitory concentration (MIC) was measured against Enterococcus faecalis ATCC 29212.; format: functional
Pseudomonas aeruginosa [3] = experiment: Minimum inhibitory concentration (MIC) was measured against Pseudomonas aeruginosa.; format: functional
Outline: as §1

Enterobacter cloacae = experiment: Minimum inhibitory concentration (MIC) was measured against Enterobacter cloacae.; format: functional
Outline: as §1

Staphylococcus aureus [4] = experiment: Minimum inhibitory concentration (MIC) was measured against Staphylococcus aureus.; format: functional
Outline: as §1

Acinetobacter lwoffii = experiment: microbe, parasite or virus in culture; details: ATCC 17986
Pseudomonas aeruginosa [5] = experiment: Minimum inhibitory concentration (MIC) was measured against Pseudomonas aeruginosa ATCC 27853.; format: functional
Escherichia coli [6] = experiment: Minimum inhibitory concentration (MIC) was measured against Escherichia coli ATCC 35218.; format: functional
Outline: as §2

Escherichia coli [7] = experiment: Minimum inhibitory concentration (MIC) was measured against Escherichia coli ATCC 25922.; format: functional
[8] = target: T1, Phospholipase A1 member A (Rattus norvegicus, UniProt P97535); experiment: IC50 was measured as concentration causing 50% inhibition of lysosomal phospholipase A1 activity.
T1 sequence (P97535 whole entry): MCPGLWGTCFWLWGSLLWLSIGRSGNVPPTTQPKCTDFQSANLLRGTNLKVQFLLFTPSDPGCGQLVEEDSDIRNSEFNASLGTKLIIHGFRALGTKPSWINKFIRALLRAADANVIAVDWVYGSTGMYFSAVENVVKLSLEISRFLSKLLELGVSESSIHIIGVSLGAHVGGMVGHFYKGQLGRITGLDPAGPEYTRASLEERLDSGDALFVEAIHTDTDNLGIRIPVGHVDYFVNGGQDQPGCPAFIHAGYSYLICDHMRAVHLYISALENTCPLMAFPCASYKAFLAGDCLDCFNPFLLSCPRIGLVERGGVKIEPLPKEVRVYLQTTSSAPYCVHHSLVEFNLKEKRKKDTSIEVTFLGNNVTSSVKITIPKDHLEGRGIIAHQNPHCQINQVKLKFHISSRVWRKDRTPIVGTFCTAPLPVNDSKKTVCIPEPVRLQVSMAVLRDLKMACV

[9] = Serratia marcescens, read-out: MIC
[10] = Pseudomonas aeruginosa, read-out: MIC
[11] = Enterobacter cloacae, read-out: MIC

In the case of `CC(N)C(=O)NC1CC(N)C(OC2OC(CN)C(O)C(O)C2O)C(O)C1OC1OC(CO)C(O)C(N)C1O` (stereo not given), the MIC (Staphylococcus aureus [1]) is reported as 16 µg/mL (≈ 28.8 µM), the MIC (Serratia marcescens) is reported as over 128 mg/L and the MIC (Serratia marcescens; [9]) is reported as 128 mg/L (≈ 230 µM). It also gave an MIC (Acinetobacter baumannii) of 128 µg/mL (≈ 230 µM), an MIC (Escherichia coli [2]) of over 128 µg/mL and an MIC (Citrobacter freundii) of 64 µg/mL (≈ 115 µM). The MIC (Enterococcus faecalis) was over 128 µg/mL, the MIC (Pseudomonas aeruginosa [3]; [10]) was over 128 µg/mL and the MIC (Enterobacter cloacae) was over 128 µg/mL. It also gave an MIC (Enterobacter cloacae; [11]) of 64 µg/mL (≈ 115 µM), an MIC (Staphylococcus aureus [4]) of over 128 µg/mL and an MIC (Acinetobacter lwoffii) of over 128 µg/mL. For the same compound, the MIC (Pseudomonas aeruginosa [5]) was over 128 µg/mL, the MIC (Escherichia coli [6]) was 64 µg/mL (≈ 115 µM) and the MIC (Escherichia coli [7]) was 128 µg/mL (≈ 230 µM).

For `CCNC1CC(N)C(OC2OC(CNC(=O)C(C)N)=CCC2N)C(O)C1OC1OCC(C)(O)C(NC)C1O` (stereo not given), the MIC (Staphylococcus aureus [1]) was 32 µg/mL (≈ 58.5 µM), the MIC (Serratia marcescens) was over 128 mg/L and the MIC (Serratia marcescens; [9]) was 128 mg/L (≈ 234 µM). For the same compound, the MIC (Acinetobacter baumannii) was over 128 µg/mL, the MIC (Escherichia coli [2]) was over 128 µg/mL and the MIC (Citrobacter freundii) was 32 µg/mL (≈ 58.5 µM). The MIC (Enterococcus faecalis) was 128 µg/mL (≈ 234 µM), the MIC (Pseudomonas aeruginosa [3]; [10]) was over 128 µg/mL and the MIC (Enterobacter cloacae; [11]) was over 128 µg/mL. The MIC (Staphylococcus aureus [4]) was over 128 µg/mL, the MIC (Acinetobacter lwoffii) was 128 µg/mL (≈ 234 µM) and the MIC (Pseudomonas aeruginosa [5]) was over 128 µg/mL. For the same compound, the MIC (Escherichia coli [6]) was 32 µg/mL (≈ 58.5 µM) and the MIC (Escherichia coli [7]) was 128 µg/mL (≈ 234 µM).

For `NCC[C@H](O)C(=O)N[C@@H]1C[C@H](N)[C@@H](O[C@H]2O[C@H](CN)[C@@H](O)[C@H](O)[C@H]2O)[C@H](O)[C@H]1O[C@H]1O[C@H](CO)[C@@H](O)[C@H](N)[C@H]1O` [AMIKACIN], the MIC (Staphylococcus aureus [1]) was 4 µg/mL (≈ 6.83 µM), the MIC (Acinetobacter baumannii) was 16 µg/mL (≈ 27.3 µM) and the MIC (Escherichia coli [2]) was 128 µg/mL (≈ 219 µM). It also gave an MIC (Citrobacter freundii) of 4 µg/mL (≈ 6.83 µM), an MIC (Enterococcus faecalis) of 64 µg/mL (≈ 109 µM) and an MIC (Pseudomonas aeruginosa [3]) of 64 µg/mL (≈ 109 µM). The MIC (Pseudomonas aeruginosa [3]; [10]) was 64 µg/mL (≈ 109 µM), the MIC (Staphylococcus aureus [4]) was 32 µg/mL (≈ 54.6 µM) and the MIC (Acinetobacter lwoffii) was 32 µg/mL (≈ 54.6 µM). It also gave an MIC (Pseudomonas aeruginosa [5]) of 32 µg/mL (≈ 54.6 µM), an MIC (Escherichia coli [6]) of 2 µg/mL (≈ 3.42 µM) and an MIC (Escherichia coli [7]) of 8 µg/mL (≈ 13.7 µM).

`CN[C@@H]1[C@@H](O)[C@@H](O[C@@H]2[C@@H](O)[C@H](O[C@H]3O[C@H](CN)[C@@H](O)[C@H](O)[C@H]3O)[C@@H](N)C[C@H]2NC(=O)[C@@H](O)CN)OC[C@]1(C)O` [ISEPAMICIN] gave an MIC (Staphylococcus aureus [1]) of 4 µg/mL (≈ 7.02 µM), an MIC (Acinetobacter baumannii) of 32 µg/mL (≈ 56.2 µM) and an MIC (Escherichia coli [2]) of 32 µg/mL (≈ 56.2 µM). The MIC (Citrobacter freundii) was 4 µg/mL (≈ 7.02 µM), the MIC (Enterococcus faecalis) was 64 µg/mL (≈ 112 µM) and the MIC (Pseudomonas aeruginosa [3]) was 64 µg/mL (≈ 112 µM). It also gave an MIC (Pseudomonas aeruginosa [3]; [10]) of 64 µg/mL (≈ 112 µM), an MIC (Enterobacter cloacae) of 8 µg/mL (≈ 14 µM) and an MIC (Enterobacter cloacae; [11]) of 4 µg/mL (≈ 7.02 µM). It also gave an MIC (Staphylococcus aureus [4]) of 2 µg/mL (≈ 3.51 µM), an MIC (Acinetobacter lwoffii) of 16 µg/mL (≈ 28.1 µM) and an MIC (Pseudomonas aeruginosa [5]) of 16 µg/mL (≈ 28.1 µM). The MIC (Escherichia coli [6]) was 2 µg/mL (≈ 3.51 µM) and the MIC (Escherichia coli [7]) was 8 µg/mL (≈ 14 µM).

`NC[C@H]1O[C@H](O[C@H]2[C@H](O)[C@@H](O[C@H]3O[C@H](CO)[C@@H](O)[C@H](N)[C@H]3O)[C@H](N)C[C@@H]2N)[C@H](O)[C@@H](O)[C@@H]1O` [KANAMYCIN] gave an MIC (Staphylococcus aureus [1]) of 1 µg/mL (≈ 2.06 µM), an MIC (Acinetobacter baumannii) of 4 µg/mL (≈ 8.26 µM) and an MIC (Escherichia coli [2]) of over 128 µg/mL. It also gave an MIC (Citrobacter freundii) of 4 µg/mL (≈ 8.26 µM), an MIC (Enterococcus faecalis) of 32 µg/mL (≈ 66 µM) and an MIC (Pseudomonas aeruginosa [3]; [10]) of over 128 µg/mL. For the same compound, the MIC (Staphylococcus aureus [4]) was over 128 µg/mL, the MIC (Acinetobacter lwoffii) was 16 µg/mL (≈ 33 µM) and the MIC (Pseudomonas aeruginosa [5]) was over 128 µg/mL. For the same compound, the MIC (Escherichia coli [6]) was 2 µg/mL (≈ 4.13 µM) and the MIC (Escherichia coli [7]) was 8 µg/mL (≈ 16.5 µM).

`CCN[C@@H]1C[C@H](N)[C@@H](O[C@H]2OC(CN)=CC[C@H]2N)[C@H](O)[C@H]1O[C@H]1OC[C@](C)(O)[C@H](NC)[C@H]1O` [NETILMICIN] gave an MIC (Staphylococcus aureus [1]) of 0.25 µg/mL (≈ 0.526 µM), an MIC (Acinetobacter baumannii) of 32 µg/mL (≈ 67.3 µM) and an MIC (Escherichia coli [2]) of over 128 µg/mL. For the same compound, the MIC (Citrobacter freundii) was 0.25 µg/mL (≈ 0.526 µM), the MIC (Enterococcus faecalis) was 4 µg/mL (≈ 8.41 µM) and the MIC (Pseudomonas aeruginosa [3]) was over 128 µg/mL. The MIC (Pseudomonas aeruginosa [3]; [10]) was 64 µg/mL (≈ 135 µM), the MIC (Staphylococcus aureus [4]) was 8 µg/mL (≈ 16.8 µM) and the MIC (Acinetobacter lwoffii) was 32 µg/mL (≈ 67.3 µM). It also gave an MIC (Pseudomonas aeruginosa [5]) of 8 µg/mL (≈ 16.8 µM), an MIC (Escherichia coli [6]) of 0.5 µg/mL (≈ 1.05 µM) and an MIC (Escherichia coli [7]) of 1 µg/mL (≈ 2.1 µM).

GENTAMICIN [listing 1 of 2 here] was tested, and the IC50 [8] was 45 µg/mL.

For GENTAMICIN [listing 2 of 2 here], the MIC (Serratia marcescens) was 4 µg/mL (2×) and 8 µg/mL (2×), the MIC (Acinetobacter baumannii) was 32 µg/mL and the MIC (Escherichia coli [2]) was 16 µg/mL. For the same compound, the MIC (Citrobacter freundii) was 1 µg/mL, the MIC (Enterococcus faecalis) was 16 µg/mL and the MIC (Pseudomonas aeruginosa [3]) was 64 µg/mL and > 128 µg/mL. The MIC (Enterobacter cloacae) was 32 µg/mL, the MIC (Staphylococcus aureus [4]) was over 128 µg/mL and the MIC (Pseudomonas aeruginosa [5]) was 8 µg/mL. For the same compound, the MIC (Escherichia coli [6]) was 1 µg/mL and the MIC (Escherichia coli [7]) was 4 µg/mL.
